The text below walks through data of ChEMBL document CHEMBL1255572, “Novel pyrimidines as acid pump antagonists (APAs)” (Bioorg Med Chem Lett, 2010).

The nature of assay [1]: Inhibition of H+/K+/ATPase. Summed up:
(§1)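 Ion-leaky membrane vesicles enriched in H+/K+-ATPase prepared from pig stomach. Lyophilized vesicles in 5 mM Pipes/Tris pH 6.1 preincubated 5 min with compound at various concentrations. K+-containing or K+-free buffer then added, ATP substrate added, and incubated 30 min at 37 °C. Colorimetric reagent stopped the reaction and Pi was read at 620 nm. K+-stimulated activity is the difference between with and without K+. IC50 by Litchfield–Wilcoxon.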

Assay [2] in a line: Inhibition of H+/K+/ATPase at 4 uM. The method in brief: as §1

Where a name gives a salt, the structure may show the parent alone.

For orientation: IC50 means the concentration that inhibits the measured activity by half. `Cc1ccc2c(c1)CCN(c1nc(C3(c4ccc(F)cc4)CC3)nc(C)c1C)C2C` (centres undefined) displayed a 50% inhibitory concentration (IC50) in assay [1] of 1290 nM.

`COc1ccc2c(c1)CCN(c1nc(Cc3ccc(F)cc3)nc(C)c1C)C2C` (centres undefined): the IC50 in assay [1] was found to be 170 nM.

What is called inhibition is the relative decrease from the control value, in per cent. `COc1ccc2c(c1)C(C)N(c1nc(C(C)(C)c3ccc(F)cc3)nc(C)c1C)CC2` (centres undefined) showed an inhibition in assay [2] of 34.2%.

As to `Cc1ccc2c(c1)CCN(c1nc(C(F)c3ccc(F)cc3)nc(C)c1C)C2C` (centres undefined), in assay [1], it took 1130 nM to reach half-maximal inhibition (IC50).

With `Cc1ccc2c(c1)CCN(c1nc(C(O)c3ccc(F)cc3)nc(C)c1C)C2C` (centres undefined), the IC50 in assay [1] was determined as 1510 nM. This IC50 and that of the compound before are within 1.5-fold of each other.

In assay [1], `COc1ccc2c(c1)C(C)N(c1nc(C(=O)c3ccc(F)cc3)nc(C)c1C)CC2` (centres undefined) registered an IC50 of 1120 nM. This IC50 and that of the compound before are within 1.5-fold of each other.

In assay [1], `Cc1ccc2c(c1)CCN(c1nc(C(C)(C)c3ccc(F)cc3)nc(C)c1C)C2C` (centres undefined) returned an IC50 of 1760 nM. This IC50 is about 1.6-fold higher than that of the compound before.

With `Cc1nc(Cc2ccc(F)cc2)nc(N2CC(C)c3ccccc3C2C)c1C` (centres undefined), the half-maximal inhibitory concentration (IC50) in assay [1] came out at 610 nM. This IC50 lies about 2.9-fold lower than the previous one.

In turn, `Cc1nc(Cc2ccc(F)cc2)nc(N2CCc3c(Cl)cccc3C2C)c1C` (centres undefined) came in with an IC50 in assay [1] of 1990 nM.

Compound `Cc1nc(Nc2ccc(F)cc2)nc(N2CCc3ccccc3C2C)c1C` (centres undefined) [REVAPRAZAN HYDROCHLORIDE] registered an IC50 in assay [1] of 350 nM.

As to `Cc1ccc2c(c1)CCN(c1nc(C(=O)c3ccc(F)cc3)nc(C)c1C)C2C` (centres undefined), in assay [1], half-maximal inhibition (IC50) was put at 1910 nM. Compared with the last compound, the IC50 is about 5.5-fold higher.

In assay [1], `Cc1cccc2c1C(C)N(c1nc(Cc3ccc(F)cc3)nc(C)c1C)CC2` (centres undefined) registered an IC50 of 700 nM. This IC50 lies about 2.7-fold lower than the previous one.

As for `Cc1ccc2c(c1)C(C)N(c1nc(Cc3ccc(F)cc3)nc(C)c1C)CC2` (centres undefined), the midpoint of inhibition in assay [1], the IC50, lay at 300 nM.

Compound `Cc1nc(Cc2ccc(F)cc2)nc(N2CCc3cc(Cl)ccc3C2C)c1C` (centres undefined) registered an IC50 in assay [1] of 940 nM. Compared with the last compound, the IC50 is about 3.1-fold higher.

Regarding `COc1ccc2c(c1)C(C)N(c1nc(C3(c4ccc(F)cc4)CC3)nc(C)c1C)CC2` (centres undefined), the inhibition in assay [2] was 1.4%.

As to `COc1ccc2c(c1)C(C)N(c1nc(Cc3ccc(F)cc3)nc(C)c1C)CC2` (centres undefined), in assay [1], the midpoint of inhibition, the IC50, lay at 52 nM.

The compound `Cc1nc(Cc2ccc(F)cc2)nc(N2CCc3ccc(Cl)cc3C2C)c1C` (centres undefined) had a half-inhibitory concentration (IC50) in assay [1] of 1630 nM.

`Cc1nc(Cc2ccc(F)cc2)nc(N2CCc3ccc(F)cc3C2C)c1C` (centres undefined): in assay [1], the IC50 is 1240 nM.

Compound `Cc1ccc2c(c1)CCN(c1nc(Cc3ccc(F)cc3)nc(C)c1C)C2C` (centres undefined) had an IC50 in assay [1] of 230 nM.
